Measured values as given in ChEMBL document CHEMBL1150426, “New C5-alkylated indolobenzazepinones acting as inhibitors of tubulin polymerization: cytotoxic and antitumor activities” (J Med Chem, 2008).
Calls of active or inactive are those of the source. No cut-off for these calls is given here.

Tests used:
MDA-MB-231 [1] = assay: Induction of apoptosis in human MDA-MB-231 cells assessed as activation of caspase 3 at 0.01 to 1 uM after 24 hrs by microtitre plate fluorimeter; type: functional, cell-based
Procedure, shortened: (§1)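 Cells seeded 5 × 10⁴/well, then after 24 h given compound at 1, 0.1 or 0.01 µM, or 0.1% DMSO as negative control, for 24 h. Caspase-3/7 substrate in homogeneous assay buffer added; fluorescence read at 527 nm after 1 h.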

HCT-116 [2] = assay: Antiproliferative activity against human HCT116 cells after 72 hrs; type: functional, cell-based; details: HCT-116, 72 h
Procedure, shortened: (§2)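 Cells were seeded at 5 × 10³ per well and cultured for 24 h. Test compound in DMSO (under 0.1%) was then added for 72 h. Resazurin was added for 2 h, and fluorescence was read at ex 560 nm / em 590 nm. IC50 was taken as the concentration giving a 50% fall in fluorescence versus untreated cells. Runs were done in triplicate.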

HCT-116 [3] = assay: Induction of apoptosis in human HCT116 cells assessed as activation of caspase 3 at 0.01 to 1 uM after 24 hrs by microtitre plate fluorimeter; type: functional, cell-based; procedure, shortened: as §1
K562 [4] = assay: Cell cycle arrest in human K562 cells assessed as accumulation at S phase at 1 uM after 6 hrs by flow cytometry; type: functional
Procedure, shortened: (§3)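 Exponentially growing K562 cells exposed to compound or DMSO for 6, 16 or 24 h; cell-cycle phase distribution determined by flow cytometry; data representative of three independent experiments.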

K562 [5] = assay: Cell cycle arrest in human K562 cells assessed as accumulation at G2/M phase at 0.05 uM after 16 hrs by flow cytometry; type: functional; procedure, shortened: as §3
HT-29 = assay: Antiproliferative activity against human HT29 cells after 72 hrs; type: functional, cell-based; details: HT-29, 72 h; procedure, shortened: as §2
MDA-MB-231 [6] = assay: Effect on cell morphology in human MDA-MB-231 cells assessed as change in cell size and shape at 0.050 uM after 24 hrs; type: functional, cell-based
Procedure, shortened: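 MDA-MB231 cells on chamber slides treated 24 h at 50 nM, fixed in 3.7% formaldehyde, permeabilized with 0.1% Triton X-100. Stained for β-tubulin (Alexa 488 secondary), actin (Alexa 546 phalloidin) and nuclei (Hoechst 33342); imaged by fluorescence microscopy at 60× and 100×.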

K562 [7] = assay: Cell cycle arrest in human K562 cells assessed as accumulation at G2/M phase at 0.05 uM after 24 hrs by flow cytometry; type: functional; procedure, shortened: as §3
K562 [8] = assay: Cell cycle arrest in human K562 cells assessed as accumulation at S phase at 0.05 uM after 16 hrs by flow cytometry; type: functional; procedure, shortened: as §3
K562 [9] = assay: Induction of apoptosis in human K562 cells assessed as activation of caspase 7 at 0.01 to 1 uM after 24 hrs by microtitre plate fluorimeter; type: functional, cell-based; procedure, shortened: as §1
MDA-MB-231 [10] = assay: Antiproliferative activity against human MDA-MB-231 cells after 72 hrs; type: functional, cell-based; details: MDA-MB-231, 72 h; procedure, shortened: as §2
B16-F10 = assay: Antiproliferative activity against mouse B16F10 cells after 72 hrs; type: functional, cell-based; details: B16-F10, 72 h; procedure, shortened: as §2
K562 [11] = assay: Cell cycle arrest in human K562 cells assessed as accumulation at G0/G1 phase at 0.5 uM after 24 hrs by flow cytometry; type: functional; procedure, shortened: as §3
L1210 = assay: Antiproliferative activity against mouse L1210 cells after 72 hrs; type: functional, cell-based; details: L1210, 72 h; procedure, shortened: as §2
K562 [12] = assay: Cell cycle arrest in human K562 cells assessed as accumulation at S phase at 1 uM after 24 hrs by flow cytometry; type: functional; procedure, shortened: as §3
MDA-MB-231 [13] = assay: Cell cycle arrest in human MDA-MB-231 cells assessed as accumulation at G2/M phase at 0.05 uM after 24 hrs by flow cytometry
MCF7 [14] = assay: Cell cycle arrest in human MCF7 cells assessed as accumulation at G2/M phase at 0.1 uM after 24 hrs by flow cytometry
K562 [15] = assay: Cell cycle arrest in human K562 cells assessed as accumulation at G0/G1 phase at 1 uM after 24 hrs by flow cytometry; type: functional; procedure, shortened: as §3
KB = assay: Cytotoxicity against human KB cells after 72 hrs; type: functional, cell-based
Procedure, shortened: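 KB cells in EMEM (4.5 g/L glucose, 10% FCS, 1% glutamine) seeded 5 × 10³/well, dosed after 24 h with compound in DMSO (<0.1%). 72 h exposure, then resazurin 2 h; fluorescence ex 560/em 590 nm. IC50 = 50% fluorescence decrease versus untreated; triplicate.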

K562 [16] = assay: Cell cycle arrest in human K562 cells assessed as accumulation at G0/G1 phase at 1 uM after 6 hrs by flow cytometry; type: functional; procedure, shortened: as §3
MDA-MB-231 [17] = assay: Cell cycle arrest in human MDA-MB-231 cells assessed as accumulation at G2/M phase at 0.1 uM after 24 hrs by flow cytometry
K562 [18] = assay: Cell cycle arrest in human K562 cells assessed as accumulation at S phase at 0.05 uM after 24 hrs by flow cytometry; type: functional; procedure, shortened: as §3
K562 [19] = assay: Cell cycle arrest in human K562 cells assessed as accumulation at G2/M phase at 0.5 uM after 24 hrs by flow cytometry; type: functional; procedure, shortened: as §3
K562 [20] = assay: Cell cycle arrest in human K562 cells assessed as accumulation at S phase at 0.5 uM after 6 hrs by flow cytometry; type: functional; procedure, shortened: as §3
K562 [21] = assay: Cell cycle arrest in human K562 cells assessed as accumulation at S phase at 0.5 uM after 16 hrs by flow cytometry; type: functional; procedure, shortened: as §3
K562 [22] = assay: Cell cycle arrest in human K562 cells assessed as accumulation at G0/G1 phase at 0.05 uM after 6 hrs by flow cytometry; type: functional; procedure, shortened: as §3
A549 = assay: Antiproliferative activity against human A549 cells after 72 hrs; type: functional, cell-based; details: A549, 72 h; procedure, shortened: as §2
K562 [23] = assay: Cell cycle arrest in human K562 cells assessed as accumulation at S phase at 0.05 uM after 6 hrs by flow cytometry; type: functional; procedure, shortened: as §3
K562 [24] = assay: Cell cycle arrest in human K562 cells assessed as accumulation at G2/M phase at 1 uM after 6 hrs by flow cytometry; type: functional; procedure, shortened: as §3
K562 [25] = assay: Cell cycle arrest in human K562 cells assessed as accumulation at G2/M phase at 1 uM after 16 hrs by flow cytometry; type: functional; procedure, shortened: as §3
K562 [26] = assay: Cell cycle arrest in human K562 cells assessed as accumulation at S phase at 0.5 uM after 24 hrs by flow cytometry; type: functional; procedure, shortened: as §3
K562 [27] = assay: Cell cycle arrest in human K562 cells assessed as accumulation at G0/G1 phase at 0.05 uM after 16 hrs by flow cytometry; type: functional; procedure, shortened: as §3
MCF7 [28] = assay: Antiproliferative activity against human MCF7 cells after 72 hrs; type: functional, cell-based; details: MCF7, 72 h; procedure, shortened: as §2
[29] = Inhibition of sheep brain tubulin polymerization; parameters: species or system Ovis aries
Procedure, shortened: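 Sheep brain tubulin (about 2–3 mg/mL), purified by two assembly–disassembly cycles, in 0.1 M MES, 0.5 mM MgCl₂, 1 mM EGTA, 1 mM GTP, pH 6.6. Assembly followed by turbidity at 350 nm, 37 °C.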

K562 [30] = assay: Cell cycle arrest in human K562 cells assessed as accumulation at G2/M phase at 0.05 uM after 6 hrs by flow cytometry; type: functional; procedure, shortened: as §3
K562 [31] = assay: Cell cycle arrest in human K562 cells assessed as accumulation at G2/M phase at 0.5 uM after 6 hrs by flow cytometry; type: functional; procedure, shortened: as §3
K562 [32] = assay: Antiproliferative activity against human K562 cells after 72 hrs; type: functional, cell-based; details: K562, 72 h; procedure, shortened: as §2

CC[C@@H]1NC(=O)c2[nH]c3ccccc3c2-c2ccccc21
Activity (MDA-MB-231 [1]): Active
IC50 (HCT-116 [2]): 42 nM
Activity (HCT-116 [3]): Active
Activity (K562 [4]): 91.1%
Activity (K562 [5]): 1.1%
IC50 (HT-29): 42 nM
Activity (MDA-MB-231 [6]): Active
Activity (K562 [7]): 24.9%
Activity (K562 [8]): 97.6%
Activity (K562 [9]): Active
IC50 (MDA-MB-231 [10]): 30 nM
IC50 (B16-F10): 68 nM
Activity (K562 [11]): 1.2%
IC50 (L1210): 34 nM
Activity (K562 [12]): 69.5%
Activity (MDA-MB-231 [13]): 44.5%
Activity (MCF7 [14]): 62.6%
Activity (K562 [15]): 7.6%
IC50 (KB): 37 nM
Activity (K562 [16]): 0.2%
Activity (MDA-MB-231 [17]): 100%
Activity (K562 [18]): 49.1%
Activity (K562 [19]): 44.7%
Activity (K562 [20]): 67.8%
Activity (K562 [21]): 47.3%
Activity (K562 [22]): 0.3%
IC50 (A549): 50 nM
Activity (K562 [23]): 94.3%
Activity (K562 [24]): 8.1%
Activity (K562 [25]): 43.4%
Activity (K562 [26]): 53.4%
Activity (K562 [27]): 1%
IC50 (MCF7 [28]): 40 nM
IC50 [29]: 1900 nM
Activity (K562 [30]): 4.9%
Activity (K562 [31]): 32%
IC50 (K562 [32]): 70 nM
